# Experimental data taken from ChEMBL document CHEMBL1141340, “Protein phosphatase inhibitors isolated from Spongia irregularis collected in Papua New Guinea” (J Nat Prod, 2007).
# Activity calls are given as the source filed them. No cut-off for these calls is given here.
# What was measured:
# [1] = Inhibition of calcineurin
# [2] = Inhibition of PP1c
# Outline: (§1)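 Enzyme source was purified catalytic subunits of protein phosphatases PP-1 and PP-2A. Results are reported as IC50.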
# [3] = Inhibition of PP2A; outline: as §1
Structure (SMILES),IC50 [1] [µM],IC50 [2] [µM],IC50 [3] [µM],Activity [1]
CC(C)CCN1CC=C(CCCC(CC[C@@]2(C)C3=CCCC(C)(C)[C@@H]3CC[C@H]2C)COS(=O)(=O)O)C1=O (stereo partly specified) [IREGULARASULFATE],59,–,–,–
CC1=CCCC(C)(C)C1CC/C(C)=C/CCC(CCCc1ccoc1)COS(=O)(=O)O (stereo unspecified) [HIPPOSULFATE C],66,71,130,–
CC1=CCCC(C)(C)C1CC/C(C)=C/CCC(CCCc1ccoc1)COP(O)(O)=S (stereo unspecified),70,–,–,–
CC1=CCCC(C)(C)C1CC/C(C)=C/CCC(CO)CCCc1ccoc1 (stereo unspecified),–,–,–,inactive
C[C@@H]1CC[C@@H]2C(=CCCC2(C)C)[C@]1(C)CCC(CCCc1ccoc1)COP(=O)(O)O (stereo partly specified),230,36,–,–
C[C@@H]1CC[C@@H]2C(=CCCC2(C)C)[C@]1(C)CCC(CCCc1ccoc1)COS(=O)(=O)O (stereo partly specified),69,64,140,–
